This is one part of a sample in which hits are shown more often than they occur.
ROMK primary: modulates human ROMK potassium channel activity | P48048 | AID 1918 | B-score at 10 µM | 130,000 tested, 2% active | Tet-inducible ROMK, thallium flux fluorescence; actives lie on both sides;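 active = signal ratio slope over the read window, or its plate-corrected B-score, at least 3 SD from the plate mean, either direction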;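 note: B-score of the F/F0 ratio slope over 7 to 12 s after thallium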
Target sequence (P48048 whole entry, looked up): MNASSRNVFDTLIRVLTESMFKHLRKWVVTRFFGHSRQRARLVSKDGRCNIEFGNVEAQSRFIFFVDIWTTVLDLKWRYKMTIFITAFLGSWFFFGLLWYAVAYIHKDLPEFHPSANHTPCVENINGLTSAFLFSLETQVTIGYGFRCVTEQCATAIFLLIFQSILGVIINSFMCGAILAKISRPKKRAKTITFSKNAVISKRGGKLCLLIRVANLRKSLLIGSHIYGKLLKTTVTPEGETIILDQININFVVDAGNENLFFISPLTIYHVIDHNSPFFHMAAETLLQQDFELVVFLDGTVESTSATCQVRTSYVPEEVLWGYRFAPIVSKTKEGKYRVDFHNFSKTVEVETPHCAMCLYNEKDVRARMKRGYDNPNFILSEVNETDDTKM
Biofilm kill mix: mixtures killing C. albicans biofilm; C. albicans biofilm persisters + clotrimazole, fluorescence viability; primary screen in compound mixtures of four per well; inhibition, % at 7.6 µM; 120,000 tested, 0.02% active;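 active = inhibition above 30.3% in the primary screen of four-compound pools, then above 30% when the compound was retested; inconclusive = passed the primary limit but could not be retested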;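 note: compounds exposed to preformed 24 h biofilms for 48 h; 0% = untreated biofilm control and 100% = clotrimazole plus chlorhexidine kill blank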
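Test system: C. albicans CAF4-2 wild-type biofilms; buffer or medium: RPMI/MOPS medium, pH 7.0; schedule: 24 h biofilm formation, then 48 h compound exposure, 37 °C; detection: Alamar Blue fluorescence; measure: percent inhibition of biofilm viability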
ROMK retest: confirmation of human ROMK potassium channel modulators. shares compounds with ROMK primary. ROMK thallium flux, fluorescence ratio; active compounds read low. normalized thallium flux (F/F0 slope) at 10 µM. 3,000 tested, 54% active;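 active = Flux at 10 µM at least 3 SD below or above vehicle control mean in one or both replicates; inconclusive = no clear call, values can overlap the other calls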
Starred values were filed as active, the others as inactive; ? = inconclusive; / = not tested or not shown.

SMILES	ROMK primary	Biofilm kill mix	ROMK retest
CCOc1ccc(S(=O)(=O)Nc2cc(Sc3ncn[nH]3)c3oc(=O)sc3c2)cc1	-0.29	/	/
COC(=O)c1cncc(C)c1	/	24	/
COC(=O)C1=C(C)Nc2[nH]c(=S)[nH]c(=O)c2C1c1ccc(O)cc1 (configuration not stated)	/	10	/
CC(=O)Nc1ccccc1OCC(=O)N(Cc1ccccc1)C(C)C	/	17	/
CN(/N=C/c1cccnc1)c1cnn(-c2ccc(F)c(Cl)c2)c(=O)c1Cl	1.7*	/	0.089
CC(=O)Cc1nsc(NC(=O)c2ccc(-c3cc(Cl)ccc3Cl)o2)n1	3.8*	16	0.089
O=C1NC(SCCCF)=N/C1=C/c1ccc(-n2cncn2)cc1	/	10	/
COc1ccc(C2=NC(=O)/C(=C\c3cc(OC)c(OC)c(OC)c3)O2)cc1	-0.54	14	/
Cc1c(NC(=O)C(=O)/C=C(\O)c2ccc(Br)cc2)c(=O)n(-c2ccccc2)n1C	/	13	/
Cc1cc(C)nc(NC(=O)COc2cc(Cl)cc(Cl)c2)n1	1.8	/	/
COc1cc(/C=N/N=C(N)N)ccc1OCc1ccccc1Cl	-3.7*	2	0.055*
CC(C)(O)C#Cc1ccc(C(=O)NCc2ccccc2F)cc1	0.15	-1	/
CSc1ccc(S(=O)(=O)Nc2c(C)cccc2C)cc1	0.14	/	/
CC(=O)c1cccc(NC(=S)NNC(=O)c2ccc(C)c([N+](=O)[O-])c2)c1	0.55	11	/
CCCCn1c(Oc2ccc(C(=O)OC)cc2)nc2c1c(=O)n(C)c(=O)n2C	-3.7*	8	0.06*
C=C1C(C(=O)Nc2ccccc2)C1C(=O)Nc1ccccc1 (configuration not stated)	-0.57	11	/
O=C(Cn1cnc([N+](=O)[O-])n1)NCc1ccccc1	-0.28	/	/
CCOC(=O)c1nc(SC)n(C)c1C(=O)OCC	/	15	/
O=C(COc1ccccc1)NCC(=O)Nc1cccc(S(=O)(=O)NC2=NCCC2)c1	0.57	1	/
O=C(O)CNC(=O)/C(=C\c1cccc([N+](=O)[O-])c1)NC(=O)c1ccco1	/	8	/
O=C(CN1CCN(Cc2ccccc2Cl)CC1)N/N=C/c1cccs1	-0.37	12	/
CC(=O)C1=C(c2ccc(Br)cc2)C(=O)c2ccccc2C1=O	-4.7*	14	0.052*
Cc1cccc(C(=O)Nc2sc3c(c2C(=O)O)CCC3)c1	/	18	/
COc1ccc(N2CCN(C(c3ccc4ncccc4c3)c3nnnn3C(C)C)CC2)cc1 (configuration not stated)	0.18	20	/
CCN(CC)C(=O)Cn1c(=O)c2ccccc2n2c(=S)sc(-c3cccc(C)c3)c12	/	7	0.049*
SMILES	ROMK primary	Biofilm kill mix	ROMK retest
CCC(C)NC(=O)CN(c1cc(Cl)cc(Cl)c1)S(C)(=O)=O (configuration not stated)	0.025	27	/
Cc1cc(C)c(S(=O)(=O)NC2CCN(Cc3ccccc3)CC2)c(C)c1	/	14	/
COc1ccc(CCNC(=O)Cc2c(Cl)cccc2Cl)cc1	-0.68	12	/
CCC(C)C(NC(=O)OC(C)(C)C)C(=O)NC(C(=O)NC(C)C(N)=O)C(C)C (configuration not stated)	-0.047	4	/
CCOC(=O)c1nc(-c2ccccc2)oc1N1CCOCC1	-0.56	4	/
CC1(C)CC(CC(=O)O)(c2ccccc2)CCO1 (configuration not stated)	/	/	0.072
Cc1ccc(S(=O)(=O)/C(=C\N(C)C)c2cnc(Cl)s2)cc1	0.61	15	/
CN(C(=O)c1cccc(C#N)c1)c1nnc(-c2ccncc2)s1	0.0022	/	/
O=C1C(Cc2c[nH]c3ccccc23)NC(=S)N1C1CCCCC1 (configuration not stated)	/	13	/
NC(=NCCc1c[nH]c2ccccc12)NC(=O)c1ccc(F)cc1	/	16	/
CC(C(=O)N1CCc2ccccc2C1)N1C(=O)c2ccccc2C1=O (configuration not stated)	/	8	/
O=C(Cn1cnc2cc([N+](=O)[O-])ccc2c1=O)Nc1cccc2ccccc12	/	-7	/
CCOC(=O)c1c(NC(=O)CSc2n[nH]c(CNc3ccccc3)n2)sc(C)c1C	-0.17	10	/
CC(C)c1ccc(/C=N/NC(=O)CC(=O)NC2CCCCC2)cc1	-9.2*	22	0.072
Cc1ccn2c(NCc3ccccc3)c(-c3cccs3)nc2c1	-0.45	-29	/
CC(=O)c1ccc(-c2ccc(C(=O)NC3CCCCCC3)o2)cc1	-2.3	11	/
COc1ccc(C(=O)c2cc([N+](=O)[O-])ccc2N2CCOCC2)cc1	5.6*	-12	0.091
CCOc1ccc(C2/C(=C(/O)c3ccccc3)C(=O)C(=O)N2CCCN(C)C)cc1OC (configuration not stated)	0.053	/	/
CCOc1ccc2nc(N3C(=O)/C(=C/c4ccc(Cl)cc4)NC3=S)sc2c1	/	17	/
O=C1CSC(c2ccccc2F)N1 (configuration not stated)	0.26	5	/
C=CCn1c(C)csc1=Nc1ccc(C(=O)O)cc1	-0.43	9	/
Cc1onc(-c2ccccc2)c1C(=O)c1ccccc1	0.055	16	/
CCc1cccc(CC)c1NC(=O)COC(=O)CC1c2ccccc2CCN1S(=O)(=O)c1ccc(F)cc1 (configuration not stated)	-3.8*	3	0.06*
COc1ccc(CNC(=O)C(c2ccc(C)o2)N(C(=O)c2csnn2)c2ccc(C(C)C)cc2)cc1 (configuration not stated)	-2.7	/	/
Cc1cccc(-n2c(SCc3ccc([N+](=O)[O-])cc3)nnc2-c2c[nH]c3ccccc23)c1	0.6	16	/
SMILES	ROMK primary	Biofilm kill mix	ROMK retest
Cc1ccn2c(-c3csc(NCc4ccccc4)n3)c(C)nc2c1	-4.7*	-9	0.06*
COc1ccc(OC)c(N(CC(=O)Nc2ccc3c(c2)OCO3)S(=O)(=O)c2ccccc2)c1	-2.8*	/	0.075
COCCNC(=O)/C(C#N)=C/c1c(F)cccc1Cl	-3.7*	6	0.037*
Cc1ccc2c(C(=O)N3CCN(c4ccccc4)CC3)cc(-c3cccnc3)nc2c1C	1.9*	26	0.078
Cc1cc(OC2CCCCC2)nc(NCc2ccccc2)n1	/	-5	/
Cc1c(Cl)cccc1NC(=O)Cc1ccc([N+](=O)[O-])cc1	-1.1	23	/
Cc1ccc(N2CC(C(=O)Nc3ccc(C)c(S(=O)(=O)N(C)C)c3)CC2=O)cc1 (configuration not stated)	0.62	32	/
Cc1ccc(C2C(C#N)=C(N)Oc3nc(-c4ccccc4)[nH]c32)o1 (configuration not stated)	/	/	?
CCOCCn1c(SCCCc2ccccc2)nc2c1c(=O)[nH]c(=O)n2C	-1.1	/	/
COc1nccnc1NS(=O)(=O)c1ccc(N=Cc2c(C)[nH]n(-c3ccc(C)c(C)c3)c2=O)cc1	2.3*	/	0.086
COc1ccc(NC(=O)CCN2CCN(S(=O)(=O)c3cc(Cl)ccc3OC)CC2)cc1	-3.3*	/	0.061*
COC(=O)C1=C(C)NC(=S)NC1c1ccc(-c2cc(Cl)ccc2Cl)o1 (configuration not stated)	/	19	/
Cc1ccc(C(=O)O)cc1NC(=S)NC(=O)c1ccc(-c2ccc(Cl)cc2)o1	/	22	/
Cc1ccc(S(=O)(=O)Cc2c(C)noc2C)cc1	-0.86	/	/
COc1ccc(CCN2C(=O)CC(N3CCN(S(=O)(=O)c4ccccc4)CC3)C2=O)cc1OC (configuration not stated)	/	4	/
Cc1ccc(NC(=O)c2nc(C)n(-c3ccc([N+](=O)[O-])cc3)n2)cc1	/	/	?
O=C(Nc1nc(-c2cccs2)c(C(=O)C(F)(F)F)s1)c1ccccc1	-6.5*	15	0.054*
COCc1cc(=O)n2[nH]c(C(C)(C)C)cc2n1	/	9	/
c1coc(CSc2ncnc3c2oc2ccccc23)c1	/	32	/
c1ccc(-c2nc(N3CCCCCC3)c3ccccc3n2)nc1	-2.7*	/	0.059*
CC(=O)NN1C(=O)/C(=C/c2ccc(C(C)C)cc2)SC1=S	0.87	7	/
CCOC(=O)N1CCN(C(=O)C2CCN(Cc3cccc(OCc4ccccc4)c3)CC2)CC1	0.39	16	/
CC(C)C(=O)N1CCN(c2ccc([N+](=O)[O-])c(NC(C)c3ccccc3)c2)CC1 (configuration not stated)	-0.88	14	/
COc1cc(/C=N/NC(=O)C(=O)/C=C2\NC(C)(C)Cc3ccccc32)ccc1O	2.2*	16	0.083
O=C(NNC1CC(=O)N(c2ccc(F)cc2)C1=O)c1cccnc1 (configuration not stated)	-1	31	/
